According to article PMC10634246 (ACS Omega, 2023):

Key:
[1] = tested on: CAT; assay: CAT activity in HUVEC; assay type: cell-based, human; details: peptide 100 μM, 4 h, then Ang II 5 μM, 24 h; assay kit; n = 3
[2] = tested on: eNOS; assay: Western blot, eNOS expression in HUVEC; assay type: cell-based, human; details: peptide 100 μM, 4 h, then Ang II 5 μM, 24 h
Summary of the method: (§1)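 HUVECs at 5 × 10^6 cells/well, pretreated with 100 μM test peptide 4 h, then Ang II 5 μM 24 h. Lysed in ice-cold buffer 30 min, spun 12,000 × g 10 min, protein by BCA. Denatured 95 °C 10 min, 20–40 μg on 10% SDS-PAGE, PVDF transfer. Blocked in 5% BSA 1 h RT, primary antibody 4 °C overnight, secondary 1 h RT. Triplicate, mean ± SD.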

[3] = tested on: p-eNOS; assay: Western blot, p-eNOS in HUVEC; assay type: cell-based, human; details: peptide 100 μM, 4 h, then Ang II 5 μM, 24 h
Summary of the method: as §1

[4] = tested on: ET-1; assay: Western blot, ET-1 expression in HUVEC; assay type: cell-based, human; details: peptide 100 μM, 4 h, then Ang II 5 μM, 24 h
Summary of the method: as §1

[5] = tested on: HUVEC; assay: HUVEC morphology and cell number, inverted microscope; assay type: cell-based, human; details: peptide 100 μM, 4 h, then Ang II 5 μM, 24 h; 200×
Summary of the method: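 HUVECs were suspended in fresh medium at a final 4 × 10^5 cells/well in 6-well plates and given 100 μM test peptide for 4 h. Medium was discarded, then 5 μM Ang II was added for 24 h. Cells were observed and photographed under an inverted microscope.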

[6] = tested on: GSH-Px; assay: GSH-Px activity in HUVEC; assay type: cell-based, human; details: peptide 100 μM, 4 h, then Ang II 5 μM, 24 h; assay kit; n = 3
[7] = tested on: HUVEC; assay: NO level in HUVEC; assay type: cell-based, human; details: peptide 100 μM, 4 h, then Ang II 5 μM, 24 h; for NO level: assay kit, n = 3
[8] = tested on: HO-1; assay: Western blot, HO-1 expression in HUVEC; assay type: cell-based, human; details: peptide 100 μM, 4 h, then Ang II 5 μM, 24 h; gray scale analysis of bands
Summary of the method: as §1

[9] = tested on: HepG2; details: cited from earlier work
[10] = tested on: SOD; assay: SOD activity in HUVEC; assay type: cell-based, human; details: peptide 100 μM, 4 h, then Ang II 5 μM, 24 h; assay kit; n = 3
[11] = tested on: NQO1; assay: Western blot, NQO1 expression in HUVEC; assay type: cell-based, human; details: peptide 100 μM, 4 h, then Ang II 5 μM, 24 h; gray scale analysis of bands
Summary of the method: as §1

[12] = tested on: Nrf2; assay: Western blot, Nrf2 expression in HUVEC; assay type: cell-based, human; details: peptide 100 μM, 4 h, then Ang II 5 μM, 24 h; for expression of Nrf2 protein: gray scale analysis of bands
Summary of the method: as §1

[13] = tested on: eNOS and ET-1; details: cited from earlier work
[14] = tested on: HUVECs; details: Ang II-stimulated HUVECs; cited from earlier work
[15] = tested on: HUVEC; assay: MDA content in HUVEC; assay type: cell-based, human; details: 24 h, n = 3

| Substance | CAT activity [1] | eNOS expression [2] | eNOS phosphorylation (p-eNOS) [3] | ET-1 expression [4] | HUVEC morphology [5] | number of cells [5] | GSH-Px activity [6] | NO level [7] | HO-1 expression [8] | protection against hyperglycemia-induced HepG2 damage [9] | SOD activity [10] | NQO1 expression [11] | expression of Nrf2 protein [12] | effect on eNOS and ET-1 levels [13] | other results |
| --- | --- | --- | --- | --- | --- | --- | --- | --- | --- | --- | --- | --- | --- | --- | --- |
| KLHDEEVA [KA-8] | significantly reversed the decline | increased | increased | markedly blocked the Ang II-induced changes | did not improve the number and morphology of cells as significantly as PG-8 | did not improve the number and morphology of cells as significantly as PG-8 | significantly reversed the decline | increased | increased | revealed the protective effects | significantly reversed the decline | increased | reversed the inhibitory effect of Ang II |  |  |
| IVTNWDDMEK |  |  |  |  |  |  |  |  |  |  |  |  |  | improvement effects |  |
| LSGYGP |  |  |  |  |  |  |  |  |  |  |  |  |  | improvement effects | protection against oxidative stress and endothelial injury [14]: revealed protective effects |
| Angiotensin II [Ang II, reference compound] | significantly reduced | obvious inhibition | obvious inhibition | increased | polygonal or round with the blurred cell boundaries | significantly reduced compared with the Con group | significantly reduced | obvious inhibition |  |  | significantly reduced |  | significantly inhibited |  | increase of MDA content compared to the Con group ([15]; Ang II 5 μM, compared to Con group): 200% |
| IPIPATKT |  |  |  |  |  |  |  |  |  |  |  |  |  | improvement effects |  |
| PSRILYG [PG-7] | significantly rebounded to the levels in the Con group | increased | increased | markedly blocked the Ang II-induced changes |  | significantly reversed | significantly rebounded to the levels in the Con group | increased | higher than that in the KA-8 group | revealed the protective effects | significantly rebounded to the levels in the Con group | increased | reversed the inhibitory effect of Ang II |  | eNOS level higher than in the Ang II group ([2]; compared to Ang II group): more than 100%; p-eNOS level higher than in the Ang II group ([3]; compared to Ang II group): more than 100%; level of intracellular MDA ([15]; peptide 100 μM, 4 h, then Ang II 5 μM, assay kit): decreased to that of the Con group; NO level higher than in the Ang II group ([7]; compared to Ang II group): more than 100%; Nrf2 content higher than in the Con group ([12]; compared to Con group): about 50% |
